From ChEMBL document CHEMBL4619801, “Discovery of Phthalazinone Derivatives as Novel Hepatitis B Virus Capsid Inhibitors” (J Med Chem, 2020)
The source made the active and inactive calls. The calls are words filed in the database; no cut-off is given here.

Columns and labels:
Hepatitis B virus [1] = assay: Antiviral activity against HBV infected in human HepG2.2.15 cells assessed as reduction in cytoplasmic HBV-DNA replication incubated for 8 days by real-time PCR analysis; assay type: functional, organism-based
[2] = Cytotoxicity in human HepG2.2.15 cells assessed as reduction in cell viability incubated for 8 days by MTT assay; assay type: cell-based, HepG2 2.2.15
In short: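 This was run in the same 8-day HepG2.2.15 cultures. After the medium was removed, MTT was added (final 2.5 mg/mL) for 1 h at 37 °C. Cells were lysed in 10% SDS/50% DMF, pH 7.2, and OD was read at 570 nm to give % cell death. CC50 was averaged with SD from at least two independent determinations.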

Hepatitis B virus [3] = assay: Antiviral activity against HBV infected in human HepG2.2.15 cells assessed as reduction in cytoplasmic HBV-DNA replication at cytotoxic CC50 level incubated for 8 days by real-time PCR analysis; assay type: functional, organism-based; details: HepG2 2.2.15
Hepatitis B virus [4] = assay: Antiviral activity against HBV infected in human HepG2.2.15 cells assessed as reduction in relaxed circular form of viral DNA at 0.06 to 1 uM incubated for 8 days by Southern blotting analysis; assay type: functional, organism-based; details: HepG2 2.2.15
In short: (§1)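 HepG2.2.15 cells grown in 12-well plates were treated at the indicated concentrations for 8 days. HBV DNA was extracted from intracellular capsids and detected by Southern blot hybridization with a DIG-labeled HBV genomic fragment probe. Relaxed circular (rc) and single-stranded (ss) replication intermediates were read from the blot.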

[5] = Drug level in CD1 mouse liver at 20 mg/kg, po dosed as single administration measured after 24 hrs; assay type: ADME, organism-based; details: in vivo
In short: (§2)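 ICR (CD-1) mice were dosed orally at 20 mg/kg. At set times (1, 3, 8 and 24 h), blood was taken from the heart and portal vein under isoflurane anesthesia and spun to plasma. Livers were removed after portal vein perfusion, rinsed in saline, weighed and homogenized in saline (5 mL/g). Samples were analysed by UPLC–MS/MS in positive electrospray mode.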

[6] = Drug level in CD1 mouse liver at 20 mg/kg, po dosed as single administration measured after 1 to 8 hrs; assay type: ADME, organism-based; details: in vivo; in short: as §2
Hepatitis B virus [7] = assay: Antiviral activity against HBV infected in human HepG2.2.15 cells assessed as reduction in single-stranded form of viral DNA at 0.06 to 1 uM incubated for 8 days by Southern blotting analysis; assay type: functional, organism-based; details: HepG2 2.2.15; in short: as §1
Hepatitis B virus [8] = assay: Antiviral activity against HBV infected in human HepG2.2.15 cells assessed as reduction in capsid associated DNAs at 0.1 uM by agarose gel electrophoresis method; assay type: functional, organism-based; details: HepG2 2.2.15
In short: (§3)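 HepG2.2.15 cells treated at indicated concentrations for 8 days. Intracellular capsids resolved on 1.8% native agarose gel; capsid mobility compared with untreated cells, and capsid-associated HBV DNA detected in situ.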

Hepatitis B virus [9] = assay: Antiviral activity against HBV infected in human HepG2.2.15 cells assessed as reduction in capsid formation; assay type: functional, organism-based; details: HepG2 2.2.15
Hepatitis B virus [10] = assay: Antiviral activity against HBV infected in human HepG2.2.15 cells assessed as reduction in capsid associated DNAs at 5 uM by agarose gel electrophoresis method; assay type: functional, organism-based; details: HepG2 2.2.15; in short: as §3
mouse (Mus musculus) [11] = assay: Tmax in mouse at 2 mg/kg, iv dosed as single administration; details: in vivo
mouse (Mus musculus) [12] = assay: AUC (0 to infinity) in mouse at 20 mg/kg, po dosed as single administration; details: in vivo
mouse (Mus musculus) [13] = assay: Observed volume of distribution at steady state in mouse at 2 mg/kg, iv dosed as single administration; details: in vivo, read-out: Vdss
mouse (Mus musculus) [14] = assay: AUC (0 to infinity) in mouse at 2 mg/kg, iv dosed as single administration; details: in vivo
mouse (Mus musculus) [15] = assay: Observed clearance in mouse at 2 mg/kg, iv dosed as single administration; details: in vivo
mouse (Mus musculus) [16] = assay: Half life in mouse at 2 mg/kg, iv dosed as single administration; details: in vivo
Hepatitis B virus [17] = assay: Antiviral activity against HBV infected in human HepG2.2.15 cells assessed as reduction in capsid associated DNAs at 1 uM by agarose gel electrophoresis method; assay type: functional, organism-based; details: HepG2 2.2.15; in short: as §3
[18] = Ratio of drug level in liver to plasma of CD1 mouse at 20 mg/kg, po dosed as single administration measured after 8 hrs; assay type: ADME, organism-based; in short: as §2
Hepatitis B virus [19] = assay: Antiviral activity against HBV in AAV8-HBV-transduced Balb/c mouse assessed as reduction in HBV DNA level in plasma at 50 to 150 mg/kg, po BID for 4 weeks; assay type: functional, organism-based
In short: (§4)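 Male Balb/c mice (6−8 weeks, SPF) given one iv tail-vein injection of recombinant AAV carrying HBV 1.1 genome (10¹¹ viral genome equivalents); after 5 weeks, stably viremic mice dosed orally for 4 weeks. […] Weekly blood sampling; plasma HBV DNA by real-time PCR; Dunnett's test versus vehicle.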

Hepatitis B virus [20] = assay: Antiviral activity against HBV infected in human HepG2.2.15 cells assessed as increase in faster-migrating capsids levels at 0.13 to 1 uM by agarose gel electrophoresis method; assay type: functional, organism-based; details: HepG2 2.2.15; in short: as §3
Hepatitis B virus [21] = assay: Antiviral activity against HBV in AAV8-HBV-transduced Balb/c mouse assessed as reduction in HBV DNA level in plasma at 150 mg/kg, po BID for 4 weeks relative to control; assay type: functional; in short: as §4
Hepatitis B virus [22] = assay: Antiviral activity against HBV infected in human HepG2.2.15 cells assessed as reduction in capsid associated DNAs at 0.13 to 1 uM by agarose gel electrophoresis method; assay type: functional, organism-based; details: HepG2 2.2.15; in short: as §3
Hepatitis B virus [23] = assay: Antiviral activity against HBV in AAV8-HBV-transduced Balb/c mouse assessed as reduction in HBV DNA level in plasma at 100 mg/kg, po BID for 4 weeks relative to control; assay type: functional, organism-based; in short: as §4
[24] = Drug level in CD1 mouse liver at 20 mg/kg, po dosed as single administration measured after 8 hrs; assay type: ADME, organism-based; details: read-out: Drug uptake; in short: as §2

Row | Compound | IC50 (Hepatitis B virus [1]; HepG2 2.2.15, 192 h) | IC90 (Hepatitis B virus [1]; HepG2 2.2.15, 192 h) | CC50 at 192 h [2] | also measured
1 | COc1cc(-c2ccc(F)nc2F)nn(Cc2ccc(Cl)cc2)c1=O | – | – | 92200 nM | Activity (Hepatitis B virus [3]): inactive
2 | COC(=O)c1cc(-c2ccc(F)nc2F)nn(Cc2ccc(Cl)cc2)c1=O | – | – | > 100000 nM | Activity (Hepatitis B virus [3]): inactive
3 | COCCNc1ccc(-c2nn(Cc3ccc(C#N)cc3)c(=O)c3ccccc23)c(F)n1 | 430 nM | > 10000 nM | > 100000 nM | –
4 | CN(C)CCNc1nc(F)c(-c2nn(Cc3ccc(C#N)cc3)c(=O)c3ccccc23)cc1Cl | 260 nM | 870 nM | 9760 nM | –
5 | N#Cc1ccc(Cn2nc(-c3cc(Cl)c(NC[C@@H](O)CO)nc3F)c3ccccc3c2=O)cc1 | 8 nM | 240 nM | > 100000 nM | –
6 | N#Cc1ccc(Cn2nc(-c3cc(Cl)c(NCCC(=O)O)nc3F)c3ccccc3c2=O)cc1 | 260 nM | 4020 nM | > 100000 nM | –
7 | CC(=O)Nc1ccc(-c2nn(Cc3ccc(C#N)cc3)c(=O)c3ccccc23)c(F)n1 | – | – | > 100000 nM | IC90 (Hepatitis B virus [1]; HepG2 2.2.15): inactive; Activity (Hepatitis B virus [3]): inactive
8 | C=C1[C@H](CO)[C@@H](O)C[C@@H]1n1cnc2c(=O)[nH]c(N)nc21 | – | – | – | Activity (Hepatitis B virus [8]): Active; Activity (Hepatitis B virus [9]): inactive
9 | COc1ccccc1/C(Br)=C(/NC(=O)c1ccc([N+](=O)[O-])cc1)C(=O)N1CCCCC1 | 870 nM | – | > 20000 nM | Activity (Hepatitis B virus [10]): Active
10 | N#Cc1ccc(Cn2nc(-c3cc(Cl)c(NCCO)nc3F)c3ccccc3c2=O)cc1 | 28 nM | 230 nM | 32100 nM | Tmax (mouse (Mus musculus) [11]): 0.25 h; AUC(0-inf) (mouse (Mus musculus) [12]): 171 ng·h/mL; Vd (mouse (Mus musculus) [13]): 5.44 L/kg; AUC (mouse (Mus musculus) [14]): 735 ng·h/mL
11 | COC(=O)CCNc1nc(F)c(-c2nn(Cc3ccc(C#N)cc3)c(=O)c3ccccc23)cc1Cl | 210 nM | 1140 nM | > 100000 nM | –
12 | N#Cc1ccc(Cn2nc(-c3cc(Cl)c(NC[C@H](O)CO)nc3F)c3ccccc3c2=O)cc1 | 22 nM | 1010 nM | > 100000 nM | –
13 | O=C(O)c1cc(-c2ccc(F)nc2F)nn(Cc2ccc(Cl)cc2)c1=O | – | – | > 100000 nM | Activity (Hepatitis B virus [3]): inactive
14 | COCCNc1nc(F)c(-c2nn(Cc3ccc(C#N)cc3)c(=O)c3ccccc23)cc1Cl | 38 nM | 350 nM | > 100000 nM | Activity (Hepatitis B virus [4]): Dose-dependent effect; AUC(0-inf) (mouse (Mus musculus) [12]): 850 ng·h/mL; Vd (mouse (Mus musculus) [13]): 3.09 L/kg; AUC(0-inf) (mouse (Mus musculus) [14]): 3070 ng·h/mL; clearance (mouse (Mus musculus) [15]): 11.1 mL/min/kg; half-life (mouse (Mus musculus) [16]): 3.09 h; Activity (Hepatitis B virus [7]): Dose-dependent effect
15 | COC(=O)C1=C(C)NC(c2ncc(F)cc2F)=N[C@H]1c1ccc(F)cc1Cl | 42 nM | – | – | Activity (Hepatitis B virus [17]): Active
16 | Cc1nc(-c2ccc(F)nc2F)cn(Cc2ccc(Cl)cc2)c1=O | – | – | > 100000 nM | Activity (Hepatitis B virus [3]): inactive
17 | N#Cc1ccc(Cn2nc(-c3cc(Cl)c(NCC(O)CO)nc3F)c3ccccc3c2=O)cc1 (configuration not stated) | 14 nM | 390 nM | > 100000 nM | Kp at 8 h [18]: 4; Activity (Hepatitis B virus [4]): Dose-dependent effect; AUC(0-inf) (mouse (Mus musculus) [12]): 49800 ng·h/mL; Vd (mouse (Mus musculus) [13]): 0.766 L/kg; Activity (Hepatitis B virus [19]): Dose-dependent effect; Activity (Hepatitis B virus [20]): Active; AUC(0-inf) (mouse (Mus musculus) [14]): 8250 ng·h/mL; log(activity) (Hepatitis B virus [21]): 2.67; clearance (mouse (Mus musculus) [15]): 4.1 mL/min/kg; Activity (Hepatitis B virus [22]): Dose-dependent effect; half-life (mouse (Mus musculus) [16]): 2.52 h; Activity (Hepatitis B virus [23]): Active; Activity (Hepatitis B virus [7]): Dose-dependent effect; concentration at 8 h [24]: 5950 ng/g

The next lines start with results.

Row | IC50 (Hepatitis B virus [1]; HepG2 2.2.15, 192 h) | IC90 (Hepatitis B virus [1]; HepG2 2.2.15, 192 h) | Compound | CC50 at 192 h [2] | also measured
18 | 5450 nM | – | Cc1cc(-c2ccc(F)nc2F)cn(Cc2ccc(Cl)cc2)c1=O | 90800 nM | –
19 | 170 nM | – | O=c1c(CO)cc(-c2ccc(F)nc2F)nn1Cc1ccc(Cl)cc1 | > 100000 nM | –
20 | 300 nM | – | O=c1c2ccccc2c(-c2ccc(F)nc2F)nn1Cc1ccc(Cl)cc1 | 36700 nM | –
21 | 1220 nM | – | Cc1c(-c2ccc(F)nc2F)nn(Cc2ccc(Cl)cc2)c(=O)c1C | 52900 nM | –
22 | 530 nM | > 10000 nM | CN(C)c1ccc(-c2nn(Cc3ccc(C#N)cc3)c(=O)c3ccccc23)c(F)n1 | 79200 nM | –
23 | 120 nM | – | N#Cc1ccc(Cn2nc(-c3ccc(F)nc3F)c3ccccc3c2=O)cc1 | > 100000 nM | Activity (Hepatitis B virus [4]): Dose-dependent effect; Drug uptake [5]: Not Active; Drug uptake [6]: Active; Activity (Hepatitis B virus [7]): Dose-dependent effect
24 | 1890 nM | – | Cn1cc(-c2ccc(F)nc2F)nc(Cc2ccc(Cl)cc2)c1=O | > 100000 nM | –
25 | 35100 nM | – | O=c1c(C2CC2)cc(-c2ccc(F)nc2F)nn1Cc1ccc(Cl)cc1 | 39800 nM | –
26 | 540 nM | > 10000 nM | CNc1ccc(-c2nn(Cc3ccc(C#N)cc3)c(=O)c3ccccc23)c(F)n1 | > 100000 nM | –
27 | 1450 nM | – | O=c1c2c(c(-c3ccc(F)nc3F)nn1Cc1ccc(Cl)cc1)CCCC2 | 31000 nM | –
28 | 2110 nM | > 10000 nM | CCOc1ccc(-c2nn(Cc3ccc(C#N)cc3)c(=O)c3ccccc23)c(F)n1 | > 100000 nM | –
29 | 820 nM | > 10000 nM | Cc1ccc(-c2nn(Cc3ccc(C#N)cc3)c(=O)c3ccccc23)c(F)n1 | > 100000 nM | –
30 | 800 nM | > 10000 nM | N#Cc1ccc(Cn2nc(-c3ccc(N)nc3F)c3ccccc3c2=O)cc1 | > 100000 nM | –
31 | 11300 nM | – | CC(C)c1cc(-c2ccc(F)nc2F)nn(Cc2ccc(Cl)cc2)c1=O | 56700 nM | –
